# Experimental data reported in ChEMBL document CHEMBL1136746 (2003).
# Key:
# Caco-2 = test: Apparent Permeability through Caco-2 cell monolayers (n = 4); assay type: functional, cell-based
# Procedure, shortened: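 Caco-2 cells seeded on polycarbonate inserts (0.45 µm pore, 6.5 mm) and grown 21 days to differentiate; TEER >400 Ω/cm² before and after. ³H-acetylated peptide or [¹⁴C]mannitol (200 µM) added apically in HBSS/25 mM HEPES pH 7.4, 37 °C, shaken 400 rpm. Receiver chamber swapped at 30, 90, 150 min; scintillation counting. Papp averaged over four replicates.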
# Rattus norvegicus [1] = organism: Rattus norvegicus; test: Percent Hemolysis observed in rat red blood cells when Treated with 1 mM concentration; assay type: functional
# Rattus norvegicus [2] = organism: Rattus norvegicus; test: Percent Hemolysis observed in rat red blood cells when Treated with 5 mM concentration; assay type: functional
# Rattus norvegicus [3] = organism: Rattus norvegicus; test: Percent Hemolysis observed in rat red blood cells when Treated with 2 mM concentration; assay type: functional
Structure (SMILES),Papp (Caco-2),Hemolysis (Rattus norvegicus [1]),Hemolysis (Rattus norvegicus [2]),Hemolysis (Rattus norvegicus [3])
OC[C@@H](O)[C@@H](O)[C@H](O)[C@H](O)CO,5.88 10e-6 cm s-1,,,
CCCCCCCCCCCCOS(=O)(=O)[O-].[Na+] [SODIUM LAURYL SULFATE],,12.25%,62.66%,51.54%
